SMILES strings stand for the structures. In brackets after ≈: the same amount, converted by molar mass.

One assay deals with Klebsiella pneumoniae. As to the kind of experiment: Antibacterial activity against gram-negative Klebsiella pneumoniae KP153 harboring tet(A) by CLSI method. Format: functional. The method in brief:
(§1)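 CLSI broth microdilution MIC in fresh cation-adjusted Mueller Hinton broth, supplemented with defibrinated horse blood where appropriate. Compounds serially diluted in sterile deionized water. Runs accepted when comparator antibiotics against ATCC quality-control strains fell within recommended ranges.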
Compound `CN1CCCC1c1cc(O)c2c(c1Cl)C[C@H]1C[C@H]3[C@H](N(C)C)C(O)=C(C(N)=O)C(=O)[C@@]3(O)C(O)=C1C2=O` (stereo not given in full) displayed a minimal inhibitory concentration (MIC) of 0.5 µg/mL (≈ 0.94 µM).

Another assay relates to Klebsiella pneumoniae. As to the kind of experiment: Antibacterial activity against gram-negative Klebsiella pneumoniae KP194 by CLSI method. It counts as functional. The method in brief: (§2)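 Broth microdilution MIC per CLSI in cation-adjusted Mueller Hinton broth, prepared fresh and held at 4 °C. Defibrinated horse blood added where appropriate. Compounds serially diluted in sterile deionized water. Strains from ATCC unless otherwise noted. Runs accepted when comparator antibiotics fell within QC ranges for ATCC quality control strains.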
In turn, `CN1CCCC1c1cc(O)c2c(c1Cl)C[C@H]1C[C@H]3[C@H](N(C)C)C(O)=C(C(N)=O)C(=O)[C@@]3(O)C(O)=C1C2=O` (stereo not given in full) came in with an MIC of 8 µg/mL (≈ 15 µM).

A further assay concerns Proteus mirabilis. As to the kind of experiment: Antibacterial activity against gram-negative Proteus mirabilis PM122 by CLSI method. It counts as functional. The method in brief: (§3)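 Defibrinated horse blood added where appropriate. Compounds serially diluted in sterile deionized water. Strains from ATCC unless otherwise noted. Runs accepted when comparator antibiotics fell within QC ranges for ATCC quality control strains.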
With `CN1CCCC1c1cc(O)c2c(c1Cl)C[C@H]1C[C@H]3[C@H](N(C)C)C(O)=C(C(N)=O)C(=O)[C@@]3(O)C(O)=C1C2=O` (stereo not given in full), the MIC turned out to be 0.5 µg/mL (≈ 0.94 µM).

The test system of the next assay is Pseudomonas aeruginosa. As to the kind of experiment: Antibacterial activity against gram-negative Pseudomonas aeruginosa PA169 by CLSI method. Format: functional. In a few lines: as §3
In turn, `CN1CCCC1c1cc(O)c2c(c1Cl)C[C@H]1C[C@H]3[C@H](N(C)C)C(O)=C(C(N)=O)C(=O)[C@@]3(O)C(O)=C1C2=O` (stereo not given in full) returned an MIC of 16 µg/mL (≈ 30.1 µM).

The test system of a further assay is Acinetobacter baumannii. The assay can be described thus: Antibacterial activity against gram-negative Acinetobacter baumannii AB250 by CLSI method. It counts as functional. In a few lines:
as §2
The compound `CN(C)[C@@H]1C(O)=C(C(N)=O)C(=O)[C@@]2(O)C(O)=C3C(=O)c4c(O)cc([C@@H]5CCCN5CC5CC5)c(C(F)(F)F)c4C[C@H]3C[C@@H]12` showed an MIC of 4 µg/mL (≈ 6.6 µM).

`CN1CCCC1c1cc(O)c2c(c1Cl)C[C@H]1C[C@H]3[C@H](N(C)C)C(O)=C(C(N)=O)C(=O)[C@@]3(O)C(O)=C1C2=O` (stereo not given in full) displayed a minimum inhibitory concentration (MIC) of 0.5 µg/mL (≈ 0.94 µM).

The test system of another assay is Stenotrophomonas maltophilia. The assay can be described thus: Antibacterial activity against gram-negative Stenotrophomonas maltophilia SM256 by CLSI method. It counts as functional. In a few lines:
as §2
For the compound `CN(C)[C@@H]1C(O)=C(C(N)=O)C(=O)[C@@]2(O)C(O)=C3C(=O)c4c(O)cc([C@@H]5CCCN5CC5CC5)c(C(F)(F)F)c4C[C@H]3C[C@@H]12`, the MIC was 4 µg/mL (≈ 6.6 µM).

For `CN1CCCC1c1cc(O)c2c(c1Cl)C[C@H]1C[C@H]3[C@H](N(C)C)C(O)=C(C(N)=O)C(=O)[C@@]3(O)C(O)=C1C2=O` (stereo not given in full), the lowest concentration to inhibit growth (MIC) was 0.125 µg/mL (≈ 0.235 µM). Against the preceding compound, the MIC is about 32-fold lower.

In a further assay the test system is Burkholderia cenocepacia. As to the kind of experiment: Antibacterial activity against gram-negative Burkholderia cenocepacia BC240 by CLSI method. It counts as functional. In a few lines:
as §3
On to `CN(C)[C@@H]1C(O)=C(C(N)=O)C(=O)[C@@]2(O)C(O)=C3C(=O)c4c(O)cc([C@@H]5CCCN5CC5CC5)c(C(F)(F)F)c4C[C@H]3C[C@@H]12`, for which the MIC amounted to 16 µg/mL (≈ 26.4 µM).

`CN1CCCC1c1cc(O)c2c(c1Cl)C[C@H]1C[C@H]3[C@H](N(C)C)C(O)=C(C(N)=O)C(=O)[C@@]3(O)C(O)=C1C2=O` (stereo not given in full) displayed a minimal inhibitory concentration (MIC) of 8 µg/mL (≈ 15 µM).

The next assay deals with Enterococcus faecalis. As to the kind of experiment: Antibacterial activity against gram-positive Enterococcus faecalis EFs327 harboring tet(M) by CLSI method. Format: functional. The method in brief: as §1
Compound `CN(C)[C@@H]1C(O)=C(C(N)=O)C(=O)[C@@]2(O)C(O)=C3C(=O)c4c(O)cc([C@@H]5CCCN5CC5CC5)c(C(F)(F)F)c4C[C@H]3C[C@@H]12` returned an MIC of 1 µg/mL (≈ 1.65 µM).

The next assay deals with Enterococcus faecium. The assay can be described thus: Antibacterial activity against gram-positive Enterococcus faecium EFm404 harboring tet(M) by CLSI method. It counts as functional. The method in brief: as §1
In turn, `CN(C)[C@@H]1C(O)=C(C(N)=O)C(=O)[C@@]2(O)C(O)=C3C(=O)c4c(O)cc([C@@H]5CCCN5CC5CC5)c(C(F)(F)F)c4C[C@H]3C[C@@H]12` displayed an MIC of 1 µg/mL (≈ 1.65 µM).

A further assay deals with Klebsiella pneumoniae. As to the kind of experiment: Antibacterial activity against gram-negative Klebsiella pneumoniae KP457 harboring blacTX-M-15 extended spectrum beta-lactamase gene by CLSI method. Format: functional. The method in brief: as §1
Take `CN(C)[C@@H]1C(O)=C(C(N)=O)C(=O)[C@@]2(O)C(O)=C3C(=O)c4c(O)cc([C@@H]5CCCN5CC5CC5)c(C(F)(F)F)c4C[C@H]3C[C@@H]12`: inhibition of growth (MIC) required 16 µg/mL (≈ 26.4 µM).

The subject of a further assay is Proteus mirabilis. As to the kind of experiment: Antibacterial activity against gram-negative Proteus mirabilis PM385 by CLSI method. It counts as functional. In a few lines:
as §2
Compound `CN(C)[C@@H]1C(O)=C(C(N)=O)C(=O)[C@@]2(O)C(O)=C3C(=O)c4c(O)cc([C@@H]5CCCN5CC5CC5)c(C(F)(F)F)c4C[C@H]3C[C@@H]12` came in with an MIC of 8 µg/mL (≈ 13.2 µM).

The subject of a further assay is Pseudomonas aeruginosa. As to the kind of experiment: Antibacterial activity against gram-negative Pseudomonas aeruginosa PA555 by CLSI method. Format: functional. The method in brief:
as §2
Regarding `CN(C)[C@@H]1C(O)=C(C(N)=O)C(=O)[C@@]2(O)C(O)=C3C(=O)c4c(O)cc([C@@H]5CCCN5CC5CC5)c(C(F)(F)F)c4C[C@H]3C[C@@H]12`, the MIC is > 32 µg/mL.

The subject of another assay is Enterobacter cloacae. The assay can be described thus: Antibacterial activity against gram-negative Enterobacter cloacae EC1603 harboring tet(A) by CLSI method. Format: functional. In a few lines: as §1
As to `CN(C)[C@@H]1C(O)=C(C(N)=O)C(=O)[C@@]2(O)C(O)=C3C(=O)c4c(O)cc([C@@H]5CCCN5CC5CC5)c(C(F)(F)F)c4C[C@H]3C[C@@H]12`, the MIC is 32 µg/mL (≈ 52.8 µM).

In the next assay the test system is Staphylococcus aureus. The assay can be described thus: Antibacterial activity against gram-positive Staphylococcus aureus SA101 by CLSI method. It counts as functional. The method in brief:
as §2
Compound `CN(C)[C@@H]1C(O)=C(C(N)=O)C(=O)[C@@]2(O)C(O)=C3C(=O)c4c(O)cc([C@@H]5CCCN5CC5CC5)c(C(F)(F)F)c4C[C@H]3C[C@@H]12` registered a minimal inhibitory concentration (MIC) of 0.5 µg/mL (≈ 0.826 µM).

Compound `CN1CCCC1c1cc(O)c2c(c1Cl)C[C@H]1C[C@H]3[C@H](N(C)C)C(O)=C(C(N)=O)C(=O)[C@@]3(O)C(O)=C1C2=O` (stereo not given in full) displayed an MIC of 0.125 µg/mL (≈ 0.235 µM).

Another assay relates to Staphylococcus aureus. The assay can be described thus: Antibacterial activity against gram-positive Staphylococcus aureus SA161 harboring tet(M) by CLSI method. It counts as functional. The method in brief: as §1
Compound `CN(C)[C@@H]1C(O)=C(C(N)=O)C(=O)[C@@]2(O)C(O)=C3C(=O)c4c(O)cc([C@@H]5CCCN5CC5CC5)c(C(F)(F)F)c4C[C@H]3C[C@@H]12` returned an MIC of 1 µg/mL (≈ 1.65 µM).

On to `CN1CCCC1c1cc(O)c2c(c1Cl)C[C@H]1C[C@H]3[C@H](N(C)C)C(O)=C(C(N)=O)C(=O)[C@@]3(O)C(O)=C1C2=O` (stereo not given in full), for which the minimal inhibitory concentration (MIC) turned out to be 1 µg/mL (≈ 1.88 µM).

The next assay relates to Staphylococcus aureus. As to the kind of experiment: Antibacterial activity against gram-positive Staphylococcus aureus SA158 harboring tet(K) by CLSI method. It counts as functional. The method in brief:
as §1
Consider `CN(C)[C@@H]1C(O)=C(C(N)=O)C(=O)[C@@]2(O)C(O)=C3C(=O)c4c(O)cc([C@@H]5CCCN5CC5CC5)c(C(F)(F)F)c4C[C@H]3C[C@@H]12`, for which the minimal inhibitory concentration (MIC) is 0.125 µg/mL (≈ 0.206 µM).

Take `CN1CCCC1c1cc(O)c2c(c1Cl)C[C@H]1C[C@H]3[C@H](N(C)C)C(O)=C(C(N)=O)C(=O)[C@@]3(O)C(O)=C1C2=O` (stereo not given in full): the minimum inhibitory concentration (MIC) is ≤ 0.0156 µg/mL.

The next assay deals with Enterococcus faecalis. As to the kind of experiment: Antibacterial activity against gram-positive Enterococcus faecalis EF159 harboring tet(M) by CLSI method. Format: functional. In a few lines: as §1
`CN1CCCC1c1cc(O)c2c(c1Cl)C[C@H]1C[C@H]3[C@H](N(C)C)C(O)=C(C(N)=O)C(=O)[C@@]3(O)C(O)=C1C2=O` (stereo not given in full) gave a minimal inhibitory concentration (MIC) of 1 µg/mL (≈ 1.88 µM).

A further assay deals with Streptococcus pneumoniae. As to the kind of experiment: Antibacterial activity against gram-positive Streptococcus pneumoniae SP160 harboring tet(M) by CLSI method. It counts as functional. The method in brief: as §1
In turn, `CN(C)[C@@H]1C(O)=C(C(N)=O)C(=O)[C@@]2(O)C(O)=C3C(=O)c4c(O)cc([C@@H]5CCCN5CC5CC5)c(C(F)(F)F)c4C[C@H]3C[C@@H]12` showed an MIC of 0.0312 µg/mL (≈ 0.0515 µM).

`CN1CCCC1c1cc(O)c2c(c1Cl)C[C@H]1C[C@H]3[C@H](N(C)C)C(O)=C(C(N)=O)C(=O)[C@@]3(O)C(O)=C1C2=O` (stereo not given in full) returned an MIC of 0.5 µg/mL (≈ 0.94 µM).

Another assay concerns Streptococcus pneumoniae. The assay can be described thus: Antibacterial activity against gram-positive Streptococcus pneumoniae SP193 by CLSI method. It counts as functional. The method in brief: as §2
As to `CN1CCCC1c1cc(O)c2c(c1Cl)C[C@H]1C[C@H]3[C@H](N(C)C)C(O)=C(C(N)=O)C(=O)[C@@]3(O)C(O)=C1C2=O` (stereo not given in full), the MIC was ≤ 0.0156 µg/mL.

The next assay deals with Escherichia coli. The assay can be described thus: Antibacterial activity against gram-negative Escherichia coli EC107 by CLSI method. Format: functional. The method in brief:
as §2
In the case of `CN(C)[C@@H]1C(O)=C(C(N)=O)C(=O)[C@@]2(O)C(O)=C3C(=O)c4c(O)cc([C@@H]5CCCN5CC5CC5)c(C(F)(F)F)c4C[C@H]3C[C@@H]12`, the MIC is 1 µg/mL (≈ 1.65 µM).

With `CN1CCCC1c1cc(O)c2c(c1Cl)C[C@H]1C[C@H]3[C@H](N(C)C)C(O)=C(C(N)=O)C(=O)[C@@]3(O)C(O)=C1C2=O` (stereo not given in full), the minimum inhibitory concentration (MIC) was ≤ 0.0156 µg/mL.

For another assay, the system named is Escherichia coli. The assay can be described thus: Antibacterial activity against gram-negative Escherichia coli EC155 harboring tet(A) by CLSI method. It counts as functional. In a few lines:
as §1
As for `CN(C)[C@@H]1C(O)=C(C(N)=O)C(=O)[C@@]2(O)C(O)=C3C(=O)c4c(O)cc([C@@H]5CCCN5CC5CC5)c(C(F)(F)F)c4C[C@H]3C[C@@H]12`, the minimum inhibitory concentration (MIC) came out at 2 µg/mL (≈ 3.3 µM).

In turn, `CN1CCCC1c1cc(O)c2c(c1Cl)C[C@H]1C[C@H]3[C@H](N(C)C)C(O)=C(C(N)=O)C(=O)[C@@]3(O)C(O)=C1C2=O` (stereo not given in full) returned a minimal inhibitory concentration (MIC) of 1 µg/mL (≈ 1.88 µM).

(Values after ChEMBL document CHEMBL4007456, “Heterocyclyl Tetracyclines. 1. 7-Trifluoromethyl-8-Pyrrolidinyltetracyclines: Potent, Broad Spectrum Antibacterial Agents with Enhanced Activity against Pseudomonas aeruginosa” (2017).)
